Values after ≈ are worked out from the molar mass of the structure shown.
Test system: Mycobacterium tuberculosis
Experiment: Antimycobacterial activity against p-aminosalicylic acid/isonicotinic acid hydrazide/etambutol/rifampicin-resistant Mycobacterium tuberculosis Spec. 210
Format: functional
Outline: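 Classical test-tube successive-dilution method in Youmans' modification of Proskauer and Beck liquid medium with 10% bovine serum. Inoculum came from 14-day cultures. DMSO stock was 10 mg/mL, diluted geometrically in medium. Tubes were incubated at 37 °C. Concentrations tested were 3.1, 6.2, 12.5, 25, 50 and 100 µg/ml. MIC is the minimum concentration inhibiting growth relative to compound-free tubes.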

Row | SMILES | MIC [µg/mL]
1 | FC(F)(F)c1cccc(NC(S)=Nc2ccc(Cl)c(Cl)c2)c1 | 50 (≈ 137 µM)
2 | FC(F)(F)c1cccc(NC(S)=NCc2ccccc2)c1 | 25 (≈ 80.6 µM)
3 | O=C(NC(=S)Nc1cccc(C(F)(F)F)c1)c1ccccc1 | > 100
4 | FC(F)(F)c1cccc(NC(=S)Nc2ccccc2)c1 | 50 (≈ 169 µM)
5 | Fc1ccc(NC(=S)Nc2cccc(C(F)(F)F)c2)cc1 | 25 (≈ 79.5 µM)
6 | Fc1cccc(NC(=S)Nc2cccc(C(F)(F)F)c2)c1 | 25 (≈ 79.5 µM)
7 | Fc1ccccc1NC(=S)Nc1cccc(C(F)(F)F)c1 | 100 (≈ 318 µM)
8 | Fc1ccc(NC(=S)Nc2cccc(C(F)(F)F)c2)cc1Cl | 50 (≈ 143 µM)
9 | Cc1ccc(NC(=S)Nc2cccc(C(F)(F)F)c2)cc1Cl | > 100
10 | FC(F)(F)c1cccc(NC(=S)Nc2ccc(Cl)cc2)c1 | > 100
11 | N#Cc1ccc(NC(=S)Nc2cccc(C(F)(F)F)c2)cc1 | > 100
12 | O=[N+]([O-])c1ccc(NC(=S)Nc2cccc(C(F)(F)F)c2)cc1 | 50 (≈ 146 µM)
13 | FC(F)(F)c1cccc(NC(=S)Nc2cccc(Br)c2)c1 | 100 (≈ 267 µM)
14 | COc1cccc(NC(=S)Nc2cccc(C(F)(F)F)c2)c1 | > 100
15 | CCCCc1ccc(NC(=S)Nc2cccc(C(F)(F)F)c2)c(C)c1 | 50 (≈ 136 µM)
16 | COC(=O)c1ccccc1NC(=S)Nc1cccc(C(F)(F)F)c1 | > 100
17 | CCOC(=O)c1ccc(NC(=S)Nc2cccc(C(F)(F)F)c2)cc1 | > 100
18 | FC(F)(F)c1cccc(NC(=S)NCc2ccco2)c1 | > 100
19 | CSCCCNC(=S)Nc1cccc(C(F)(F)F)c1 | 50 (≈ 162 µM)
20 | FC(F)(F)c1cccc(NC(=S)NCCc2ccccc2)c1 | 50 (≈ 154 µM)
21 | CCNC(=S)Nc1cccc(C(F)(F)F)c1 | > 100
22 | C=C(C)CNC(=S)Nc1cccc(C(F)(F)F)c1 | > 100
23 | FC(F)(F)c1cccc(NC(=S)NC2CCCCC2)c1 | > 100
24 | FC(F)(F)c1cccc(NC(=S)Nc2cccc(Cl)c2)c1 | 100 (≈ 302 µM)
25 | NNC(=O)c1ccncc1 [ISONIAZID] | 6.25 (≈ 45.6 µM)
